Converted amounts (≈) assume the structure as drawn.
Experiments:
A549 [1] = experiment: Antiproliferative activity against human A549 cells after 72 hrs by MTT assay; format: functional, cell-based; conditions: A549, 72 h
U-87 MG [2] = experiment: Antiproliferative activity against human U87MG cells after 72 hrs by MTT assay; format: functional, cell-based, U-87MG ATCC
How it was run: (§1)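 Cells grown in RPMI 1640 with 10% FBS in 96-well plates overnight, then exposed to test agents in triplicate for 72 h. MTT (5 mg/mL stock) added for the last 4 h, formazan dissolved in DMSO, absorbance read at 570 nm. Inhibition = (1 − OD treated/OD control) × 100%.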

HCT-116 [3] = experiment: Antiproliferative activity against human HCT116 cells after 72 hrs by MTT assay; format: functional, cell-based; conditions: HCT-116, 72 h; how it was run: as §1
K562 [4] = experiment: Antiproliferative activity against human K562 cells after 72 hrs by MTT assay; format: functional, cell-based; conditions: K562, 72 h; how it was run: as §1
K562 [5] = experiment: Antiproliferative activity against human K562 cells after 72 hrs in presence of piperlongumine by MTT assay; format: functional, cell-based; conditions: K562, 72 h; how it was run: as §1
A549 [6] = experiment: Antiproliferative activity against human A549 cells after 72 hrs in presence of piperlongumine by MTT assay; format: functional, cell-based; conditions: A549, 72 h; how it was run: as §1
HCT-116 [7] = experiment: Antiproliferative activity against human HCT116 cells after 72 hrs in presence of piperlongumine by MTT assay; format: functional, cell-based; conditions: HCT-116, 72 h; how it was run: as §1
U-87 MG [8] = experiment: Antiproliferative activity against human U87MG cells after 72 hrs in presence of piperlongumine by MTT assay; format: functional, cell-based, U-87MG ATCC; how it was run: as §1
[9] = Solubility of compound in phosphate buffer at pH 7.4 after 8 hrs by HPLC analysis; format: physicochemical
How it was run: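 Compound was shaken in 50 mM phosphate buffer (pH 7.4) at 20 °C, centrifuged, and the supernatant analysed by HPLC. Conditions were a C18 column, acetonitrile–water 60/40 (v/v) at 1.0 mL/min, with detection at 254 nm. Run in triplicate.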

[10] = Aqueous solubility of compound by HPLC analysis; format: physicochemical; conditions: water
How it was run: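 Compound shaken in pure water or 50 mM phosphate buffer pH 7.4 at 20 °C, then centrifuged. Supernatant assayed by C18 HPLC (acetonitrile–water 60/40, 1.0 mL/min, 254 nm). Triplicate.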

[11] = Drug level in DMSO treated with (E)-3-Chloro-1-(3-(3,5,6-trimethylpyrazin-2-yl)acryloyl)-5,6-dihydropyridin-2(1H)-one at 5 mg up to 8 hrs in presence of methyl thioglycolate by 1H NMR analysis

Compound | IC50 (A549 [1]) | IC50 (U-87 MG [2]) | IC50 (HCT-116 [3]) | IC50 (K562 [4]) | IC50 (K562 [5]) | IC50 (A549 [6]) | IC50 (HCT-116 [7]) | IC50 (U-87 MG [8]) | solubility at 8 h [9] | solubility [10] | Drug metabolism [11]
Cc1nc(C)c(/C=C/C(=O)N2CCCCC2=O)nc1C | > 50 µM | > 50 µM | > 50 µM | > 50 µM | – | – | – | – | – | – | –
Cc1nc(C)c(C)nc1C [LIGUSTRAZINE] | – | – | – | – | 5.09 µM | 15.2 µM | 8.17 µM | 16.1 µM | – | – | –
COC(=O)CSC1CCN(C(=O)/C=C/c2nc(C)c(C)nc2C)C(=O)C1Cl (configuration not stated) | – | – | – | – | – | – | – | – | – | – | Metabolite detected

Second part, led by results:

IC50 (A549 [1]) | IC50 (U-87 MG [2]) | IC50 (HCT-116 [3]) | IC50 (K562 [4]) | IC50 (K562 [5]) | IC50 (A549 [6]) | IC50 (HCT-116 [7]) | IC50 (U-87 MG [8]) | solubility at 8 h [9] | solubility [10] | Compound | Drug metabolism [11]
2.48 µM | 4.28 µM | 0.46 µM | 0.48 µM | – | – | – | – | 67.3 µg/mL (≈ 192 µM) | 20.2 µg/mL (≈ 57.6 µM) | Cc1nc(C)c(/C=C/C(=O)N2CCC=C(Br)C2=O)nc1C | –
4.86 µM | 8.73 µM | 1.67 µM | 1.13 µM | – | – | – | – | 328 µg/mL (≈ 1210 µM) | 42.6 µg/mL (≈ 157 µM) | Cc1nc(C)c(/C=C/C(=O)N2CCC=CC2=O)nc1C | –
3.19 µM | 7.26 µM | 0.76 µM | 0.64 µM | – | – | – | – | 49.9 µg/mL (≈ 125 µM) | 14.5 µg/mL (≈ 36.5 µM) | Cc1nc(C)c(/C=C/C(=O)N2CCC=C(I)C2=O)nc1C | –

Source: ChEMBL document CHEMBL4033788, “Novel Ligustrazine-Based Analogs of Piperlongumine Potently Suppress Proliferation and Metastasis of Colorectal Cancer Cells in Vitro and in Vivo” (J Med Chem, 2018)
